OX1R antag-1 = blocks the human orexin 1 receptor; O43613; OX1R-expressing cells, FRET antagonist read-out; inhibition, % at 6.6 µM; hit rate 1.8% among 330,000; AID 485270; in the data active = inhibition mostly above about 38%, no sharp cut-off; inactive = mostly below about 40%
Target sequence (O43613 whole entry, looked up): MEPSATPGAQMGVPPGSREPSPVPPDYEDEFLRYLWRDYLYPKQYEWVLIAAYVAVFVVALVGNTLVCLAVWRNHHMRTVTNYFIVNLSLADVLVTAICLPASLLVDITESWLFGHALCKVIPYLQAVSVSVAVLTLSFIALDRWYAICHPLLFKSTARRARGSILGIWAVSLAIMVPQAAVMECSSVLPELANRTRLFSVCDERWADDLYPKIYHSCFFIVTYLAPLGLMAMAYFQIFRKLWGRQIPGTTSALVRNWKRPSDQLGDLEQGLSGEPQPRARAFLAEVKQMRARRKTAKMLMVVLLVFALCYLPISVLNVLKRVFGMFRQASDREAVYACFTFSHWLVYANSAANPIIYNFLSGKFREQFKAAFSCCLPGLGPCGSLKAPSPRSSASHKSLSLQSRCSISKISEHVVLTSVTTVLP
CHO parental Ca = counter-screen for OX1R antagonists: effect in parental CHO cells; parental CHO-K1, ATP-induced calcium, Fluo-8 fluorescence; inhibition, % at 5.6 µM; hit rate 0.63% among 330,000; AID 463079;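 active = inhibition above that plate's mean sample inhibition plus 3 SD, cut at about 26% in these data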
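Assay system: parental CHO cells; Read-out basis: percent inhibition of ATP-evoked calcium rise, normalized to controls; Benchmarks: ATP and no-ATP DMSO wells; Compound dosing: single nominal dose of 5.6 µM per compound; Signal: Fluo-8 calcium dye fluorescence; Also added: ATP as calcium-mobilizing challenge; Repeats: singlicate.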
GPR7 antagonist = human neuropeptides B/W receptor 1 antagonism; P48145; AID 1861; GPR7-expressing cells, fluorescence antagonist assay; hit rate 1.1% among 290,000; inhibition, % at 4.4 µM; in the data active = inhibition above about 16%, passing the limit was not always enough;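 also: cells stimulated with the agonist NPW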
TAAR1 antagonist = antagonists of human TAAR1; CHO RD-HGA16 TAAR1, Fluo-8 calcium fluorescence, antagonist; inhibition, % at 3 µM; hit rate 1.5% among 360,000; AID 624466;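 active = inhibition above a per-plate cutoff, the mean inhibition of test compounds on that plate plus 3 SD, cut at about 49% in these data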
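Test system: RD-HGA16 CHO cells with stable hTAAR1 and Gα16 / Probe or stimulus: EC80 β-phenethylamine stimulus / Times: seeding 17-24 h prior, 75-min 37 °C, 30-min RT dye loading / Detection: Fluo-8 calcium-sensitive fluorescence / Read-out basis: % inhibition scaled between DMSO and EC80 PEA controls / Repeats: singlicate, one well per test compound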
OX1R antag-2 = human HCRTR1 antagonism. O43613. inhibition, % at 5 µM. hit rate 0.43% among 330,000. AID 434989. CHO/OX1R cells, Fluo-8 calcium fluorescence, orexin A;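 active = inhibition above its plate's threshold, mean inhibition of all tested compounds on the plate plus 3 SD, cut at about 37% in these data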
TAAR1 agonist = agonists of human TAAR1; CHO RD-HGA16 TAAR1, Fluo-8 calcium fluorescence; vehicle wells 0%, saturating PEA agonist 100%; activation, % at 3 µM; hit rate 0.99% among 360,000; AID 624467;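 active = activation above the mean activation of all test compounds in the run plus 3 SD, cut at about 38% in these data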
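test system = CHO RD-HGA16 cells carrying human TAAR1 plus Gα16 | schedule = 17-24 h seeding, 75 min 37 °C dye, 30 min RT | compound dosing = 3 µM single concentration | control set = DMSO and PEA EC100 | replicates = n 1 | signal = Fluo-8 fluorescence, 5 s baseline then 140 s kinetic read | measure = percent activation vs PEA EC100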
GPR7 antag conf = human GPR7 antagonism, confirmation assay | shares compounds with GPR7 antagonist | GPR7-expressing cells, calcium fluorescence antagonist mode | inhibition, % at 4.4 µM | hit rate 52% among 2,400 | AID 1952; in the data active = inhibition above about 24%;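 also: stimulated with the GPR7 agonist NPW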
MCHR1 antagonist = counter-screen for GPR7 antagonists: antagonists of human MCHR1 | inhibition, % at 4.4 µM | hit rate 62% among 2,400 | MCHR1-expressing cells, fluorescence antagonist assay | shares compounds with GPR7 antagonist; in the data active = inhibition above about 22%
A number is an active result; 0 = inactive; - = not tested or not shown. A selection: hits, their analogues and other compounds. The true share with any hit is near 4.5%.

SMILES	OX1R antag-1	CHO parental Ca	GPR7 antagonist	TAAR1 antagonist	OX1R antag-2	TAAR1 agonist	GPR7 antag conf	MCHR1 antagonist
Cc1cccc(N2CCN(S(=O)(=O)c3cc(-c4cc(C)no4)ccc3C)CC2C)c1 (stereo unspecified)	0	0	31	0	0	0	45	61
Cc1sc2ncnc(N3CCN(S(=O)(=O)c4ccc(Br)cc4)CC3)c2c1C	0	0	0	0	0	0	-	-
COc1ccc(C(=O)NC2CC(C)(C)Cc3c2cnn3-c2ccccc2C)c(OC)c1OC (stereo unspecified)	0	0	0	0	0	0	-	-
C[C@H](O)[C@@H]1C(=O)N2CCc3c([nH]c4cccc(-c5ccccc5)c34)[C@@H]2C[C@@H]1N(C)C(=O)OCc1ccccc1	-	-	-	0	-	0	-	-
COc1ccc(OCC(=O)Nc2ccccc2C(=O)NC2CC2)cc1	0	0	-	0	0	0	-	-
Cc1cccc(N2CC(C(=O)OCC(=O)c3ccc(OC(=O)c4cccs4)cc3)CC2=O)c1C (stereo unspecified)	0	0	30.2	0	0	0	0	57.8
NC(=O)C1CCN(c2cc(Cl)ccc2[N+](=O)[O-])CC1	0	0	26.2	0	0	0	0	0
O=C(Nc1ccccc1Cl)C1CCCN(S(=O)(=O)c2cccc3cccnc23)C1 (stereo unspecified)	0	0	0	0	0	0	-	-
O=C(Nc1cccc([N+](=O)[O-])c1)OCc1ccc2c(c1)OCO2	-	-	-	0	-	0	-	-
CC(CCN1C(Nc2ccccc2)=NC[C@@H]1Cc1ccccc1)c1ccccc1 (stereo partly specified)	0	0	38	0	0	0	51	25
Cc1ccccc1OCCn1cnc2cc([N+](=O)[O-])ccc2c1=O	0	0	26.2	49.2	0	0	27.1	54.8
CC1(C)CC(=O)C=C(c2n[nH]nc2C2CC2)C1	-	-	-	0	-	0	-	-
CC(C)C[C@H]1CN([C@@H](Cc2ccccc2)CN2CCC[C@H]2CN2C(=O)C(=O)NC[C@@H]2Cc2ccc(O)cc2)C(=O)C(=O)N1CC1CCCCC1	-	-	-	0	-	0	-	-
Clc1ccc(-n2c(SC/C=C/c3ccccc3)nnc2-c2cccnc2)cc1	0	0	31.5	0	0	0	26.9	0
COc1ccc(NS(=O)(=O)c2cccc(C(=O)O)c2)cc1S(=O)(=O)N1CCCCC1	0	0	-	0	0	0	-	-
Cc1ccccc1C(=O)NC1CCN(CC(=O)NC2CCCCC2)CC1	0	0	0	0	0	0	-	-
c1ccc(N/N=C(\Cc2nc3ccccc3[nH]2)c2ccccc2)cc1	0	0	0	0	0	0	-	-
Cc1cccc(CSCCNC(=O)CSCc2ccc([N+](=O)[O-])cc2)c1	0	0	53	0	0	0	36	73
Cc1cc(C)nc(CCNC(=O)c2cc(COc3ccccc3)on2)n1	0	0	27	0	0	0	0	0
COc1ccc(C2=NN(C(=O)CSc3nc(=O)n4cc(C)ccc4n3)C(c3ccc(C)cc3)C2)cc1 (stereo unspecified)	0	0	-	0	0	0	-	-
COc1ccc(-c2noc(Cc3ccc(Cl)cc3)n2)cc1OC	0	0	24.9	0	0	0	0	0
Nc1nonc1C(=O)NCCNCc1ccccc1OCc1ccccc1F	0	0	29.0	0	0	0	36.4	32.9
CCc1cccc(CC)c1NC(=O)COC(=O)C1(c2ccc(Cl)cc2)CCCC1	0	0	42	0	0	0	36	51
S=C(Nc1ccccc1)Nc1ccc(OCc2ccc(Cl)cc2Cl)cc1	0	0	0	0	0	0	-	-
c1ccc(C(Cc2nc(-c3ccncc3)no2)c2ccccc2)cc1	0	0	50.5	0	0	0	53.6	44.7
SMILES	OX1R antag-1	CHO parental Ca	GPR7 antagonist	TAAR1 antagonist	OX1R antag-2	TAAR1 agonist	GPR7 antag conf	MCHR1 antagonist
Cc1ccc(C2(C)NC(=O)N(CC(=O)Nc3cccnc3Cl)C2=O)cc1 (stereo unspecified)	0	0	0	0	0	0	-	-
CC(=O)c1ccccc1OCC(=O)Nc1cccc(S(=O)(=O)N2CCCC2)c1	0	0	-	0	0	0	-	-
CC(C)C1=CC2C3C(=O)N(c4ccccc4)C(=O)C3C1C(=O)C2(C)O (stereo unspecified)	-	-	-	0	-	0	-	-
O=C(CCC1CCCCC1)Nc1c2c(nn1-c1ccc(F)cc1)CS(=O)(=O)C2	0	0	32.2	0	0	0	42.7	28.9
CCN(CC)CCN1C(=O)C2C(C(=O)Nc3cc(C)cc(C)c3)C3C=CC2(O3)C1C(=O)NC1CCCCC1 (stereo unspecified)	0	0	0	0	0	0	-	-
O=C(c1cnccn1)N(Cc1ccco1)C1(C(=O)NC2CCCC2)CCCCC1	0	0	40	0	0	0	31	0
N#Cc1nc(COc2ccccc2)oc1N1CCN(Cc2ccccc2)CC1	0	0	26	0	0	0	33	52
Cc1cc(SCc2ccc([N+](=O)[O-])cc2)nc(=O)[nH]1	0	0	26	0	0	0	0	0
O=C(NCc1ccccc1)c1cc(=O)c2ccccc2o1	0	0	22	0	0	0	0	0
CC(=O)c1ccc(NC(=O)c2ccccc2-c2ccccc2C(=O)O)cc1	0	0	27	0	0	0	0	0
CCc1ccc(/C=C2/Sc3ccccc3N(CC(=O)NCCCN3CCOCC3)C2=O)cc1	0	0	24.6	0	0	0	0	0
CC(C)N(C(C)C)S(=O)(=O)c1ccc(N2CCc3ccccc3C2)nc1	0	0	21	0	0	0	0	63
CC(=O)c1ccc(NC(=O)CSc2n[nH]c(-c3cccnc3)n2)cc1	0	0	0	0	0	0	-	-
CCCCNc1ccc2c(c1)OC[C@H](CC(C)C)NS2(=O)=O	-	-	-	0	-	0	-	-
COc1ccc(C(=O)N(C)Cc2ccc(C)o2)cc1OC1CCN(C(C)=O)CC1	0	0	23	0	0	0	0	36
COc1ccc(Nc2nnc(-c3ccc(O)cc3)c3ccccc23)cc1	0	0	61.0	0	0	0	70.7	74.2
CN=c1scc(-c2ccc(F)cc2)n1/N=C/c1ccc(O)c(O)c1	-	-	23.1	0	-	0	33.1	0
COc1cc(OC)c(OC)cc1CNCCNC(=O)c1ccco1	0	0	0	0	0	0	-	-
CN1C(C(=O)N2CCc3ccccc3C2)=CC(c2ccc(F)cc2)=NS1(=O)=O	0	0	29.8	0	0	42.2	0	25.2
CCc1c(C(=O)N/N=C/c2ccco2)nnn1-c1nonc1N	0	0	0	0	0	0	-	-
CCOC(=O)[C@]12CCC=C1N(Cc1ccccc1)C(=O)[C@H](CC(=O)NCCCN1CCCC1=O)C2	-	-	-	0	-	0	-	-

Assay outcomes: PubChem, The Scripps Research Institute Molecular Screening Center
